Measured values from ChEMBL document CHEMBL4196009, “Novel vitexin-inspired scaffold against leukemia” (Eur J Med Chem, 2018).
pEC50: −log10 of the molar value. The source made the active and inactive calls. The rule behind the calls is not given here.

Columns and labels:
KOPN-8 [1] = assay: Induction of apoptosis in human KOPN8 cells assessed as upregulation of cleaved PARP level at 100 uM pre-treated with NAC for 1 hr and measured after 3 hrs by Western blot analysis; assay type: functional, cell-based
Outline: (§1)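 KOPN-8 cells were exposed to compound for 3 h and 24 h, with or without N-acetylcysteine added to a parallel set as antioxidant. Lysates were analysed by Western blot for cleaved PARP, Mcl-1, Ser-2-phosphorylated RNAPII CTD, cMyc, total Rb and pRb. Signals were compared against controls for dose-dependent change.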

[2] = biological target: T1, Retinoblastoma-associated protein (Homo sapiens) (UniProt P06400); assay: Inhibition of Rb phosphorylation in human KOPN8 cells assessed as ratio of phosphorylated Rb to total Rb levels at 10 uM pre-treated with NAC for 1 hr and measured after 24 hrs by Western blot analysis relative to control; assay type: cell-based
T1 sequence (whole entry): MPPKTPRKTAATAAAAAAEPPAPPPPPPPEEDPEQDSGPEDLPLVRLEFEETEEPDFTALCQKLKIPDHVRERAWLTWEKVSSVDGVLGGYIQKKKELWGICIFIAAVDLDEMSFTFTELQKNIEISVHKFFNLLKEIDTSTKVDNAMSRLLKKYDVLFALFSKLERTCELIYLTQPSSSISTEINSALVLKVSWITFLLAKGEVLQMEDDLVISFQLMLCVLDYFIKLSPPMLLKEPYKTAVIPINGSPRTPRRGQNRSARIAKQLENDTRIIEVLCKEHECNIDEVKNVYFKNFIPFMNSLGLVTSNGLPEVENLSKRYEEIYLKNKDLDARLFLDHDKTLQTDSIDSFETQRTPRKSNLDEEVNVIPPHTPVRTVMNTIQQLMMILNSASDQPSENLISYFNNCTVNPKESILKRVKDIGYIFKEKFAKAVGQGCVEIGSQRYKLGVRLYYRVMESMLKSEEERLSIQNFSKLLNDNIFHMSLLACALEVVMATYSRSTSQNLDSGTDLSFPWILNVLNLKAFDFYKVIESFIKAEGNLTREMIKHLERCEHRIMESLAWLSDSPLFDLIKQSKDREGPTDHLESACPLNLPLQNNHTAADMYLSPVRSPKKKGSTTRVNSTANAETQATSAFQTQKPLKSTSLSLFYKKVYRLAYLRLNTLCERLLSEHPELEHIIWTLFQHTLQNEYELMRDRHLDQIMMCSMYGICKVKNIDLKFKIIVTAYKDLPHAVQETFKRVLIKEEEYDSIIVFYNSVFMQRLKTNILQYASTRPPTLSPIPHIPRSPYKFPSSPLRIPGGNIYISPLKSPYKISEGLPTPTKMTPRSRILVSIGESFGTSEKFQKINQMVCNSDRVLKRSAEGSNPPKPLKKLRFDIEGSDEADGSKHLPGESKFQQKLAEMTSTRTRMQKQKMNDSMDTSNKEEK
Outline: (§2)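 KOPN-8 pre-B ALL cells were treated for 3 h and 24 h, with or without N-acetyl cysteine added to a parallel set of cells as an antioxidant/ROS quencher. Lysates were analysed by Western blot for phosphorylated Rb and total Rb. The same blots also probed PARP cleavage, Mcl-1, Ser-2-phosphorylated RNAPII CTD and cMyc.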

KOPN-8 [3] = assay: Induction of apoptosis in human KOPN8 cells assessed as early apoptotic cells at 10 uM after 24 hrs by Annexin V-FITC/propidium iodide staining-based flow cytometry (reference value: 0.1%); assay type: functional
Outline: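 KOPN-8 cells treated 24 h alongside a DMSO vehicle and a staurosporine (2.0 µM) positive control. Apoptosis was scored by FITC Annexin V / propidium iodide flow cytometry with quadrant gating (early, late apoptotic). DNA content was measured by PI staining to give the percentage of cells in G0/G1, S and G2/M. Groups were compared by t-test; error bars are SD.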

KOPN-8 [4] = assay: Effect on c-Myc expression in human KOPN8 cells at 10 uM after 24 hrs by Western blot analysis relative to control; assay type: functional
Outline: (§3)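 KOPN-8 cells were treated at 10–100 µM final, with or without N-acetylcysteine co-addition, for 3 h and 24 h. Lysates were analysed by Western blot for PARP cleavage, Mcl-1, phospho-Ser2 RNAPII CTD, c-Myc, total Rb and pRb. Levels are relative to the vehicle control.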

THLE-2 = assay: Antiproliferative activity against human THLE2 cells after 72 hrs by CelTiter-Glo assay; assay type: cell-based; settings: THLE-2, 72 h
SUP-B15 [5] = assay: Induction of apoptosis in human SUP-B15 cells assessed as viable cells at 10 uM after 24 hrs by Annexin V-FITC/propidium iodide staining-based flow cytometry (reference value: 82.8%); assay type: functional; settings: SUP-B15, 24 h, read-out: Activity
KOPN-8 [6] = assay: Induction of apoptosis in human KOPN8 cells assessed as effect on Mcl-1 level at 10 uM pre-treated with NAC for 1 hr and measured after 24 hrs by Western blot analysis relative to control; assay type: functional
KOPN-8 [7] = assay: Induction of apoptosis in human KOPN8 cells assessed as viable cells at 10 uM after 24 hrs by Annexin V-FITC/propidium iodide staining-based flow cytometry (reference value: 85.2%); assay type: functional; settings: KOPN-8, 24 h, read-out: Activity
Outline: (§4)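 KOPN-8 cells were treated for 24 h, with a DMSO vehicle control and a staurosporine positive control. Cells were stained with FITC-Annexin V and propidium iodide and analysed by flow cytometry. Quadrant gating separated viable, early apoptotic, late apoptotic (Q2) and necrotic populations.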

Homo sapiens [8] = organism: Homo sapiens; assay: Inhibition of RNA polymerase 2 C-terminal domain phosphorylation at Ser2 residue in human KOPN8 cells at 30 uM after 3 hrs by Western blot analysis relative to control; assay type: cell-based; outline: as §1
KOPN-8 [9] = assay: Effect on c-Myc expression in human KOPN8 cells at 30 uM after 24 hrs by Western blot analysis relative to control; assay type: functional; outline: as §3
[10] = biological target: T1, Retinoblastoma-associated protein (Homo sapiens); assay: Inhibition of Rb phosphorylation in human KOPN8 cells assessed as ratio of phosphorylated Rb to total Rb levels at 30 uM pre-treated with NAC for 1 hr and measured after 3 hrs by Western blot analysis relative to control; assay type: cell-based; outline: as §2
MDA-MB-231 = assay: Cell cycle arrest in human MDA-MB-231 cells assessed as accumulation at S phase at 20 uM after 24 hrs by propidium iodide staining-based flow cytometry (reference value: 20.15%); assay type: functional
Homo sapiens [11] = organism: Homo sapiens; assay: Inhibition of RNA polymerase 2 C-terminal domain phosphorylation at Ser2 residue in human KOPN8 cells at 10 uM after 24 hrs by Western blot analysis relative to control; assay type: cell-based; outline: as §1
KOPN-8 [12] = assay: Induction of apoptosis in human KOPN8 cells assessed as upregulation of cleaved PARP level at 0.5 uM after 24 hrs by Western blot analysis; assay type: functional, cell-based; outline: as §1
KOPN-8 [13] = assay: Effect on c-Myc expression in human KOPN8 cells at 0.5 uM after 3 hrs by Western blot analysis relative to control; assay type: functional
SUP-B15 [14] = assay: Induction of apoptosis in human SUP-B15 cells assessed as late apoptotic cells at 5 uM after 24 hrs by Annexin V-FITC/propidium iodide staining-based flow cytometry (reference value: 2.2%); assay type: functional
KOPN-8 [15] = assay: Induction of apoptosis in human KOPN8 cells assessed as late apoptotic cells at 5 uM after 24 hrs by Annexin V-FITC/propidium iodide staining-based flow cytometry (reference value: 9.5%); assay type: functional; outline: as §4

fold change (FC) [2] | fold change (FC) [10] | SMILES | Activity (KOPN-8 [1]) | Activity (KOPN-8 [3]) [%] | fold change (FC) (KOPN-8 [4]) | pEC50 (THLE-2) | viability at 10 µM (SUP-B15 [5]) [%] | fold change (FC) (KOPN-8 [6]) | viability at 10 µM (KOPN-8 [7]) [%] | fold change (FC) (Homo sapiens [8]) | fold change (FC) (KOPN-8 [9]) | Activity (MDA-MB-231) [%] | fold change (FC) (Homo sapiens [11]) | Activity (KOPN-8 [12]) | fold change (FC) (KOPN-8 [13]) | Activity (SUP-B15 [14]) [%] | Activity (KOPN-8 [15]) [%]
1 | 1 | COc1ccc(-c2c(I)c(=O)c3c(OC)cc(OC)cc3n2S(=O)(=O)c2ccc(OC)cc2)cc1 | inactive | 0.2 | 1.3 | 4.24 | 70.5 | 0.8 | 8.5 | 1 | 0.9 | 17.81 | 1.8 | – | – | – | –
– | – | CN(C)C(=O)c1cc2cnc(Nc3ccc(N4CCNCC4)cn3)nc2n1C1CCCC1 [RIBOCICLIB] | – | – | – | – | – | – | – | – | – | – | – | inactive | 1 | 22.5 | 67.4
